Measured values reported in ChEMBL document CHEMBL3351557, “Discovery of Potent and Simplified Piperidinone-Based Inhibitors of the MDM2-p53 Interaction” (ACS Med Chem Lett, 2014).
Active and inactive are the calls of the source. The calls are words filed in the database; no cut-off is given here.

Experiments:
[1] = Clearance in rat at 0.5 mg/kg, iv; details: in vivo
[2] = Oral bioavailability in rat at 2 mg/kg; format: ADME, organism-based; details: in vivo
[3] = Clearance in mouse at 1 mg/kg, iv; format: ADME, organism-based; design: dose 1 mg/kg, route intravenous; details: in vivo
SJSA-1 [4] = test: Increase in p21 mRNA expression in tumor of human SJSA1 cells xenografted athymic nude mouse at 50 to 200 mg/kg, po administered as single dose 2 weeks post implantation relative to vehicle-treated control; format: functional, organism-based
Method in brief: (§1)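 SJSA-1 osteosarcoma cells were implanted in mice 2 weeks before a single oral dose (100 or 200 mg/kg in one study; 50, 100 or 200 mg/kg in another). Tumour p21 mRNA, a p53 transcriptional target, was measured at several times after dosing and expressed relative to vehicle-treated controls.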

[5] = Clearance in rat at 0.5 mg/kg, iv; format: ADME, organism-based; design: dose 0.5 mg/kg, route intravenous; details: in vivo
SJSA-1 [6] = test: Increase in p21 mRNA expression in tumor of human SJSA1 cells xenografted athymic nude mouse compound administered as single oral dose 2 weeks post implantation measured 4 to 8 hrs post dose relative to vehicle-treated control; format: functional
Method in brief: as §1

[7] = Oral bioavailability in mouse at 5 mg/kg; format: ADME, organism-based; details: in vivo
[8] = Intrinsic clearance in rat hepatocytes assessed per million cells; format: ADME, cell-based, Hepatocyte; details: read-out: CLH
[9] = biological target: T1, Tumour suppressor p53/oncoprotein Mdm2 (Homo sapiens, UniProt Q00987); test: Inhibition of human MDM2 (1-188 aa) -p53 (1-83 aa) interaction expressed in Escherichia coli after 18 hrs by HTRF assay in presence of 15% human serum
T1 sequence (P04637 whole entry, the tested form may be a part): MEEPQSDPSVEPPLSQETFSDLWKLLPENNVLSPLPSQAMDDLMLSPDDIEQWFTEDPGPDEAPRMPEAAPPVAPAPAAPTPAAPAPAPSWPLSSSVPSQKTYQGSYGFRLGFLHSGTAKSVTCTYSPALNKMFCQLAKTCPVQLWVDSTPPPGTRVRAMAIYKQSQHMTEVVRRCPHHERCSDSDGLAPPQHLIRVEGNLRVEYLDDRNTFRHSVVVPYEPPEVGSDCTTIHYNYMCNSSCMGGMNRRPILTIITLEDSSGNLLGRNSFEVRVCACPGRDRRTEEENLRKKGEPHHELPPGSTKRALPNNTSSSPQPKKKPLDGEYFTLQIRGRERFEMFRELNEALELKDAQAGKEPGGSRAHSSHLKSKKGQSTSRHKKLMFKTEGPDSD
T1 sequence (Q00987 whole entry, the tested form may be a part): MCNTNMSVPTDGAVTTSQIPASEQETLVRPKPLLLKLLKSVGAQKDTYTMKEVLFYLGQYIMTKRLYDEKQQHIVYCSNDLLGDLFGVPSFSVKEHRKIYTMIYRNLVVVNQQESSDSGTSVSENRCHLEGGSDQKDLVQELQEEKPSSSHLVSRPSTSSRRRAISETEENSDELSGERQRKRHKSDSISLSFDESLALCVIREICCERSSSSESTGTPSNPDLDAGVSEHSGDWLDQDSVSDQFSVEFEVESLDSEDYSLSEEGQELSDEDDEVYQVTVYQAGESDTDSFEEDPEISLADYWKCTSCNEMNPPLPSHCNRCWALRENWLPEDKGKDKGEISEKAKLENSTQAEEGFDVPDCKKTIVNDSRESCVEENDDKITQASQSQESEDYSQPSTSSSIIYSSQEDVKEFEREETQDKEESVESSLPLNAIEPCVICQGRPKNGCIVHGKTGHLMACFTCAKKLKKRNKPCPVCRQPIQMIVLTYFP

[10] = biological target: T1, Tumour suppressor p53/oncoprotein Mdm2; test: Inhibition of human MDM2 (1-188 aa) -p53 (1-83 aa) interaction expressed in Escherichia coli after 18 hrs by HTRF assay
SJSA-1 [11] = test: Antiproliferative activity against human SJSA1 cells after 3 days by EdU incorporation-based HCS assay in presence of 10% human serum; format: functional, cell-based; details: SJSA-1, 72 h
[12] = Half life in mouse; format: ADME, organism-based; details: in vivo
[13] = Intrinsic clearance in human hepatocytes assessed per million cells; format: ADME, cell-based, Hepatocyte; details: read-out: CLH
[14] = Clearance in mouse; format: ADME, organism-based; details: in vivo
[15] = Bioavailability in rat at 0.5 mg/kg, iv; format: ADME, organism-based; details: in vivo
[16] = Half life in rat at 0.5 mg/kg, iv; format: ADME, organism-based; design: dose 0.5 mg/kg, route intravenous; details: in vivo
Mus musculus [17] = test: Toxicity in human SJSA1 cells xenografted athymic nude mouse assessed as body weight loss at 200 mg/kg, po qd administered 2 weeks post implantation; format: organism-based, SJSA-1; design: dose 200 mg/kg, route oral; details: in vivo, 336 h
Method in brief: (§2)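 Female athymic nude mice were implanted subcutaneously with 5 × 10⁶ SJSA-1 cells. Oral gavage of vehicle or compound (50, 100 or 200 mg/kg QD; 50 or 100 mg/kg BID) began on day 14, when tumours were about 200 mm³. There were 10 mice per group, and tumours were measured twice weekly.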

SJSA-1 [18] = test: Antitumor activity against human SJSA1 cells xenografted in athymic nude mouse assessed as tumor growth inhibition at 50 mg/kg, po bid administered 2 weeks post implantation relative to vehicle-treated control; details: SJSA-1, po, 336 h, read-out: TGI
Mus musculus [19] = test: Toxicity in human SJSA1 cells xenografted athymic nude mouse assessed as body weight loss at 100 mg/kg, po bid administered 2 weeks post implantation; format: organism-based, SJSA-1; design: dose 100 mg/kg, route oral; details: in vivo, 336 h
Method in brief: as §2

SJSA-1 [20] = test: Antitumor activity against human SJSA1 cells xenografted in athymic nude mouse assessed as tumor growth inhibition at 100 mg/kg, po qd administered 2 weeks post implantation relative to vehicle-treated control; details: SJSA-1, po, 336 h, read-out: TGI
SJSA-1 [21] = test: Increase in p21 mRNA expression in tumor of human SJSA1 cells xenografted athymic nude mouse at 100 mg/kg, po as single dose administered 2 weeks post implantation measured 4 hrs post dose relative to vehicle-treated control; format: functional, organism-based; design: dose 100 mg/kg
Method in brief: as §1

| Compound | clearance [5] | IC50 [9] | IC50 [10] | IC50 (SJSA-1 [11]) | also measured |
| --- | --- | --- | --- | --- | --- |
| CCC(CC)N1C(=O)[C@@](C)(CC(=O)O)C[C@H](c2cccc(Cl)c2)[C@H]1c1ccc(Cl)cc1 | 7.5 mL/min/kg | – | – | – | clearance [1]: 7.5 mL/min/kg; bioavailability [2]: 38%; clearance [3]: 16.5 mL/min/kg; Activity (SJSA-1 [4]; TDE = time-dependent effect): tde; Activity (SJSA-1 [6]): Dose-dependent effect; bioavailability [7]: 42%; hepatocyte CLint [8]: 18.8 µL/min/1e6 cells |
| C[C@]1(CC(=O)O)C[C@H](c2cccc(Cl)c2)[C@@H](c2ccc(Cl)cc2)N(c2ccccc2)C1=O | 40.8 mL/min/kg | 55 nM | 4 nM | – | – |
| CC(C)[C@@H](c1ccccn1)N1C(=O)[C@@](C)(CC(=O)O)C[C@H](c2cccc(Cl)c2)[C@H]1c1ccc(Cl)cc1 | – | – | – | 290 nM | – |
| CC[C@@H](c1ccc(C)cn1)N1C(=O)[C@@](C)(CC(=O)O)CC(c2cccc(Cl)c2)[C@H]1c1ccc(Cl)cc1 (single isomer, unassigned) | – | 123 nM | 7 nM | 900 nM | – |
| CC[C@@H]([C@H](C)OC)N1C(=O)[C@@](C)(CC(=O)O)C[C@H](c2cccc(Cl)c2)[C@H]1c1ccc(Cl)cc1 | – | – | – | 143 nM | – |
| CC[C@@H](c1ccncc1)N1C(=O)[C@@](C)(CC(=O)O)C[C@H](c2cccc(Cl)c2)[C@H]1c1ccc(Cl)cc1 | – | – | – | 460 nM | – |
| C[C@]1(CC(=O)O)C[C@H](c2cccc(Cl)c2)[C@@H](c2ccc(Cl)cc2)N(c2ccccn2)C1=O | 36 mL/min/kg | 122 nM | 13 nM | – | – |
| CC[C@@H](c1cnco1)N1C(=O)[C@@](C)(CC(=O)O)C[C@H](c2cccc(Cl)c2)[C@H]1c1ccc(Cl)cc1 | – | 36 nM | 8 nM | 840 nM | – |
| CC[C@@H](c1ccccn1)N1C(=O)[C@@](C)(CC(=O)O)CC(c2cccc(Cl)c2)[C@H]1c1ccc(Cl)cc1 (single isomer, unassigned) | – | – | – | 430 nM | half-life [12]: 114 min; hepatocyte CLint [13]: 7 µL/min/1e6 cells; clearance [14]: 51.7 mL/min/kg; bioavailability [15]: 79%; hepatocyte CLint [8]: 13 µL/min/1e6 cells; half-life [16]: 210 min |
| CC(C)N1C(=O)[C@@](C)(CC(=O)O)C[C@H](c2cccc(Cl)c2)[C@H]1c1ccc(Cl)cc1 | 17.3 mL/min/kg | – | – | 380 nM | Activity (Mus musculus [17]): Toxic; inhibition in vivo at 50 mg/kg (SJSA-1 [18]): 82%; clearance [1]: 17.3 mL/min/kg; bioavailability [2]: 48%; Activity (Mus musculus [19]): Toxic; clearance [3]: 17.2 mL/min/kg; Activity (SJSA-1 [4]): Active; Activity (SJSA-1 [6]): Active; bioavailability [7]: 32%; hepatocyte CLint [8]: 8.5 µL/min/1e6 cells; inhibition in vivo at 100 mg/kg (SJSA-1 [20]): 96%; Activity (SJSA-1 [21]): Active |
| CC[C@@H](c1ncccc1C)N1C(=O)[C@@](C)(CC(=O)O)C[C@H](c2cccc(Cl)c2)[C@H]1c1ccc(Cl)cc1 | – | 183 nM | 5 nM | 310 nM | – |
| CCC[C@@H](c1ccccn1)N1C(=O)[C@@](C)(CC(=O)O)C[C@H](c2cccc(Cl)c2)[C@H]1c1ccc(Cl)cc1 | 3.33 mL/min/kg | – | – | 990 nM | half-life [16]: 414 min |
| CC[C@@H](c1cc(C)ccn1)N1C(=O)[C@@](C)(CC(=O)O)C[C@H](c2cccc(Cl)c2)[C@H]1c1ccc(Cl)cc1 | – | 60 nM | 6 nM | 890 nM | – |
| CC[C@@H](c1ncccn1)N1C(=O)[C@@](C)(CC(=O)O)C[C@H](c2cccc(Cl)c2)[C@H]1c1ccc(Cl)cc1 | – | – | – | 420 nM | – |
| CC[C@@H]([C@@H]1CCCO1)N1C(=O)[C@@](C)(CC(=O)O)C[C@H](c2cccc(Cl)c2)[C@H]1c1ccc(Cl)cc1 | – | – | – | 123 nM | – |
| CC[C@@H](c1cccc(Cl)n1)N1C(=O)[C@@](C)(CC(=O)O)C[C@H](c2cccc(Cl)c2)[C@H]1c1ccc(Cl)cc1 | 20 mL/min/kg | – | – | 210 nM | – |
| C[C@@H](c1ccccn1)N1C(=O)[C@@](C)(CC(=O)O)C[C@H](c2cccc(Cl)c2)[C@H]1c1ccc(Cl)cc1 | – | 62 nM | 10 nM | 420 nM | – |
| CC[C@@H](c1cccc(C2CC2)n1)N1C(=O)[C@@](C)(CC(=O)O)CC(c2cccc(Cl)c2)[C@H]1c1ccc(Cl)cc1 (single isomer, unassigned) | – | – | – | 1820 nM | – |
| CC[C@@H](c1cccc(C)n1)N1C(=O)[C@@](C)(CC(=O)O)C[C@H](c2cccc(Cl)c2)[C@H]1c1ccc(Cl)cc1 | 15.5 mL/min/kg | – | – | 280 nM | – |
